Activity calls are given as the source filed them. The rule behind the calls is not given here.
Tests used:
[1] = biological target: T1, DNA topoisomerase 2-alpha (Homo sapiens, UniProt P11388); experiment: Inhibition of purified human topoisomerase 2-mediated relaxation of supercoiled pBR322 DNA at 20 uM incubated for 30 mins by agarose gel electrophoresis
Summary of the method: (§1)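 Reactions contained 0.2 μg supercoiled pBR322 in 50 mM Tris-HCl pH 8.0, 150 mM NaCl, 10 mM MgCl2, 0.5 mM DTT, 30 μg/ml BSA, normally 2 mM ATP (1, 2 or 4 mM in ATP-competition runs). Started with 1 U human Topo II, 30 min at 37 °C, stopped with sarcosyl buffer, run on 1% agarose 1.5 h at 75 V, gel-stained and imaged under UV.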

[2] = biological target: T2, DNA topoisomerase 1 (Homo sapiens) (UniProt P11387); experiment: Inhibition of recombinant human topoisomerase 1-mediated relaxation of supercoiled pBR322 DNA at 50 uM incubated for 30 mins by agarose gel electrophoresis
T2 sequence (whole entry): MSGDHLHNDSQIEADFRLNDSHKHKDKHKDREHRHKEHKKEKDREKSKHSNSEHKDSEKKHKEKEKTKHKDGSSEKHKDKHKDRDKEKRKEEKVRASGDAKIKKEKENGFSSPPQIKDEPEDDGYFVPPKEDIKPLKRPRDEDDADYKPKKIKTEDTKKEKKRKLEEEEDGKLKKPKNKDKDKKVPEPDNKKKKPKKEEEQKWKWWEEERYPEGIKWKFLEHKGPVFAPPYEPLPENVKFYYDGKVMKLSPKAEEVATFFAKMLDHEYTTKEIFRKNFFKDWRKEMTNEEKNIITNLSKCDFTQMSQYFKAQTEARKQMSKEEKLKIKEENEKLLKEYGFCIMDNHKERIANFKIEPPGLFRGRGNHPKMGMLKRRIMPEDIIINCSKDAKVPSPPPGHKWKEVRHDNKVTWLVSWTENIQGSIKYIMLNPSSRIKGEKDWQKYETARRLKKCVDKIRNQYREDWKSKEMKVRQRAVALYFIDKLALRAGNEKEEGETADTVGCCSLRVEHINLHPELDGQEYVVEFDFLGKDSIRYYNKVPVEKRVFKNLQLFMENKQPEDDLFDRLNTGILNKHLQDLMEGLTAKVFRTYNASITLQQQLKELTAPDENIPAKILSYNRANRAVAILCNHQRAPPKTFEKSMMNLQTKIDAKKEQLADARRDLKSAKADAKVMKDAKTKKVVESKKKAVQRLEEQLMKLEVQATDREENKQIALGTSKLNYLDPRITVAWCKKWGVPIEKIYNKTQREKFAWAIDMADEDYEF
Summary of the method: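 Supercoiled pBR322 relaxed by Topo I with compound, incubated 30 min at 37 °C, stopped with 1% SDS dye, run on 1% agarose 1 h at 90 V in TAE, stained and imaged under UV; camptothecin as reference.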

[3] = system: HeLa; experiment: Antiproliferative activity against human HeLa cells after 48 hrs by MTT assay; format: functional, cell-based
Summary of the method: (§2)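 Cells seeded at 5000 per well and left overnight, then exposed to increasing concentrations (0-50 μM) for 48 h. […] HL-60/MX2 is a mitoxantrone-selected HL-60 derivative with reduced Topo IIα/β.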

[4] = Antiproliferative activity against human MDA-MB-201 cells after 48 hrs by MTT assay; format: functional, cell-based; summary of the method: as §2
[5] = system: A549; experiment: Antiproliferative activity against human A549 cells after 48 hrs by MTT assay; format: functional, cell-based; details: A549, 48 h; summary of the method: as §2
[6] = system: K562; experiment: Antiproliferative activity against human K562 cells after 48 hrs by MTT assay; format: functional, cell-based; details: K562, 48 h; summary of the method: as §2
[7] = system: Raji; experiment: Antiproliferative activity against human Raji cells after 48 hrs by MTT assay; format: functional, cell-based; summary of the method: as §2
[8] = Antiproliferative activity against human HL60 cells after 48 hrs by MTT assay; format: functional, cell-based; details: HL-60, 48 h; summary of the method: as §2
[9] = Antiproliferative activity against human HL60/MX2 cells after 48 hrs by MTT assay; format: functional, cell-based; details: HL60/MX2, 48 h; summary of the method: as §2
[10] = system: HL-60; experiment: Resistance index, ratio of IC50 for human HL60/MX2 cells to IC50 for HL60 cells; format: functional
Summary of the method: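 Resistance index calculated as MTT-derived IC50 (48 h exposure, 0-50 μM, A570 readout) in HL-60/MX2 divided by IC50 in parental HL-60.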

[11] = system: HEK293; experiment: Cytotoxicity against HEK293 cells after 48 hrs by MTT assay; format: cell-based; details: Homo sapiens, HEK293, 48 h
[12] = biological target: T1, DNA topoisomerase 2-alpha; experiment: Inhibition of purified human topoisomerase 2-mediated relaxation of supercoiled pBR322 DNA at 50 uM incubated for 30 mins by agarose gel electrophoresis; summary of the method: as §1

T1 sequence (P11388 whole entry): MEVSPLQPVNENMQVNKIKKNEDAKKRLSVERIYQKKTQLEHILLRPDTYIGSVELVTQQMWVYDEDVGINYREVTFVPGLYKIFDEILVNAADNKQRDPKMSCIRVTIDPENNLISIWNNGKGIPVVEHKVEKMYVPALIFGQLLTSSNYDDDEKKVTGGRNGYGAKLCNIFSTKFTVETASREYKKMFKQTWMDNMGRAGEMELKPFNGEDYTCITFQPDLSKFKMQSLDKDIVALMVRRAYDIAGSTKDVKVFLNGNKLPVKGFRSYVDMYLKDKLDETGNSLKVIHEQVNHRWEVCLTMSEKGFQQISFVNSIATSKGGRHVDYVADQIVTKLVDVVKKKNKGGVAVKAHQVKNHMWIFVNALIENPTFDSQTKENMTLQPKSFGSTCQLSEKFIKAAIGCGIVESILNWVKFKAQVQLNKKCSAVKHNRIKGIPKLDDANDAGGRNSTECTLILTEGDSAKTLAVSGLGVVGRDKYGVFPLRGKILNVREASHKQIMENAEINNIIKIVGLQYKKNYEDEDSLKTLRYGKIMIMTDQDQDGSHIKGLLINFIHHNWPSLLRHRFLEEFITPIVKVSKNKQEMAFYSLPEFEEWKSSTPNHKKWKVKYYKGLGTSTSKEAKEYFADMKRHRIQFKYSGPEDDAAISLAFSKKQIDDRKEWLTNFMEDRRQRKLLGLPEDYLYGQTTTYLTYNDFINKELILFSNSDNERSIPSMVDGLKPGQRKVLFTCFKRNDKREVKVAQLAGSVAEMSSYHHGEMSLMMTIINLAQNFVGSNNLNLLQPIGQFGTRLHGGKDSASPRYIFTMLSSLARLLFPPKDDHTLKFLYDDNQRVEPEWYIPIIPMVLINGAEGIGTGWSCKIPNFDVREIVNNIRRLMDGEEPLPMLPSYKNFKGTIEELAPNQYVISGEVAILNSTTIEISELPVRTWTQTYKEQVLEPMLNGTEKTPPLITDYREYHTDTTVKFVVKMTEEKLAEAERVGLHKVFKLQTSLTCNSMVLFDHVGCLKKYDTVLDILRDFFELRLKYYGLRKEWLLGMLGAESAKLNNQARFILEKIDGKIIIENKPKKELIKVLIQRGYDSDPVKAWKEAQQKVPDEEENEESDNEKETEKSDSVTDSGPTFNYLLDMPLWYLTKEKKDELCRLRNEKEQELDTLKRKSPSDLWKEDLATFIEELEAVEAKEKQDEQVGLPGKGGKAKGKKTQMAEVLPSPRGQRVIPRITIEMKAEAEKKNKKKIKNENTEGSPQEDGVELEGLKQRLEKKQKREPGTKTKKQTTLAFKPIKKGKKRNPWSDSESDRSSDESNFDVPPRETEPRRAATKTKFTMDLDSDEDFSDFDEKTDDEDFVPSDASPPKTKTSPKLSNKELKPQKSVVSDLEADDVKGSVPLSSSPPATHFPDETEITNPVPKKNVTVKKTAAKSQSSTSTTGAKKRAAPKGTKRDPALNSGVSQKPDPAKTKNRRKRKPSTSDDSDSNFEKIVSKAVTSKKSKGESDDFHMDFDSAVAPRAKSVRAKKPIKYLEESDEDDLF

Row | Compound | inhibition [1] | inhibition [2] | IC50 [3] [µM] | IC50 [4] [µM] | IC50 [5] [µM] | IC50 [6] [µM] | IC50 [7] [µM] | IC50 [8] [µM] | IC50 [9] [µM] | Ratio IC50 [10] | IC50 [11] [µM] | inhibition [12]
1 | CN(C)CCCn1c(N)c(-c2nc3ccccc3[nH]2)c2nc(C#N)c(C#N)nc21 | Active | inactive | 25.9 | 1.82 | 10.4 | 1.73 | 1.23 | 0.87 | 2.39 | 2.7 | 8.36 | 
2 | CCN(CC)CCCCn1c(N)c(-c2nc3ccccc3n2C)c2nc(C#N)c(C#N)nc21 | Active |  | 1.61 | 2.89 | 1.72 | 1.01 | 0.92 | 0.7 | 1.73 | 2.5 | 3.16 | 
3 | CN(C)CCCn1c(N)c(-c2nc3ccccc3o2)c2nc(C#N)c(C#N)nc21 | Active |  | 11.2 | 5.64 | 7.17 | 5.9 | 1.94 | 0.39 | 1.31 | 3.3 | 5.88 | 
4 | CCN(CC)CCCCn1c(N)c(-c2nc3ccccc3o2)c2nc(C#N)c(C#N)nc21 | Active |  | 6.42 | 2.71 | 9.39 | 1.98 | 2.61 | 0.45 | 1.72 | 3.8 | 3.96 | 
5 | CN(C)CCCCn1c(N)c(-c2nc3ccccc3o2)c2nc(C#N)c(C#N)nc21 | Active |  | 1.95 | 6.13 | 5.47 | 1.38 | 9.2 | 0.64 | 0.96 | 1.5 | 6.24 | 
6 | CN1CCN(CCn2c(N)c(-c3nc4ccccc4[nH]3)c3nc(C#N)c(C#N)nc32)CC1 |  | inactive | > 50 | 9.11 | 40.5 | 6.55 | > 50 | 4.3 | 6.49 | 1.5 | 10.9 | 
7 | CN(C)CCCCn1c(N)c(-c2nc3ccccc3s2)c2nc(C#N)c(C#N)nc21 | Active |  | 18.7 | 2.74 | 35.8 | 1.33 | 10.1 | 0.83 | 2.14 | 2.6 | 5.31 | 
8 | CN1CCN(CCCn2c(N)c(-c3nc4ccccc4[nH]3)c3nc(C#N)c(C#N)nc32)CC1 |  | inactive | 15.6 | 4.52 | 5.75 | 1.26 | 2.62 | 0.75 | 3.32 | 4.4 | 6.26 | inactive
9 | N#Cc1nc2c(-c3nc4ccccc4[nH]3)c(N)n(CCCN3CCOCC3)c2nc1C#N |  | inactive | > 50 | > 50 | > 50 | 7.72 | 14.4 | > 50 | 5.57 |  | > 50 | inactive
10 | N#Cc1nc2c(-c3nc4ccccc4[nH]3)c(N)n(CCCN3CCCCC3)c2nc1C#N |  | inactive | 6.68 | 6.23 | 6.11 | 3.46 | 3.38 | 1.68 | 1.01 | 0.6 | 6.72 | inactive
